# Laboratory results from ChEMBL document CHEMBL5316274 (J Med Chem, 2023).
# pEC50, pKi: −log10 of the molar value. Calls of active or inactive are those of the source. No cut-off for these calls is given here.
# Assays:
# Mu-type opioid receptor [1] = target: T1, Mu-type opioid receptor (Mus musculus, UniProt P42866); assay: Binding affinity to mouse mu opioid receptor expressed in CHO cell membrane assessed as inhibition constant incubated for 1.5 hrs by competitive radioligand binding assay; assay type: cell membranes
# Mus musculus [2] = assay: Antinociceptive activity in Swiss Webster mouse assessed as inhibition of morphine induced latency to tail withdrawal at 10 mg/kg, sc preincubated for 5 mins followed by morphine addition and measured after 20 mins by warm water tail immersion assay; assay type: functional, organism-based; details: time 25.0 min
# In short: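 Male Swiss-Webster mice (n = 5). Compound is given s.c. at time 0 (10 mg/kg in the single-dose screen, a dose range for AD50), and morphine 10 mg/kg follows 5 min later. Tail flick is tested in 56 ± 0.1 °C water 20 min after morphine and scored as % MPE. Saline and morphine alone are the controls.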
# Mu-type opioid receptor [3] = target: T1, Mu-type opioid receptor; assay: Binding affinity to mouse mu opioid receptor expressed in CHO cell membrane assessed as [35S]GTPgammaS binding incubated for 1.5 hrs by liquid scintillation counter analysis; assay type: cell membranes
# In short: (§1)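 MOR [35S]GTPγS functional assay in MOR-CHO membranes (Bmax about 2.5–4 pmol/mg). Efficacy is expressed as % of the maximal stimulation by full agonist DAMGO.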
# [4] = target: Kappa-type opioid receptor (Mus musculus, UniProt P33534); assay: Binding affinity to mouse kappa opioid receptor expressed in CHO cell membrane assessed as inhibition constant incubated for 1.5 hrs by competitive radioligand binding assay; assay type: cell membranes
# [5] = target: Mu-type opioid receptor (Mus musculus) (UniProt P42866); assay: Binding affinity to mouse mu opioid receptor expressed in CHO cell membrane assessed as stimulation of [35S]-GTPgammaS binding by measuring maximal efficacy incubated for 1.5 hrs by scintillation spectroscopy analysis relative DAMGO; assay type: cell membranes; in short: as §1
# [6] = Selectivity ratio, ratio of Ki for binding affinity to human delta opioid receptor expressed in CHO cell membrane to Ki for binding affinity to mouse mu opioid receptor expressed in CHO cell membrane
# Mus musculus [7] = species on record: Mus musculus; assay: Selectivity ratio, ratio of Ki for binding affinity to mouse kappa opioid receptor expressed in CHO cell membrane to Ki for binding affinity to mouse mu opioid receptor expressed in CHO cell membrane
SMILES,pKi (Mu-type opioid receptor [1]),Activity (Mus musculus [2]),pEC50 (Mu-type opioid receptor [3]),pKi [4],Emax [5],Ratio Ki [6],Ratio Ki (Mus musculus [7]),Emax ([5]; filed as modulator)
CC(C)c1c[nH]c2c(C(=O)N[C@H]3CC[C@@]4(O)[C@H]5Cc6ccc(O)c7c6[C@@]4(CCN5CC4CC4)[C@H]3O7)cccc12,8.56,inactive,8.61,7.96,8.37%,9.3,4,–
O=C(N[C@H]1CC[C@@]2(O)[C@H]3Cc4ccc(O)c5c4[C@@]2(CCN3CC2CC2)[C@H]1O5)c1cccc2cc(Br)[nH]c12,9.32,Active,–,8.82,13.3%,14,3.1,–
N#Cc1c[nH]c2c(C(=O)N[C@H]3CC[C@@]4(O)[C@H]5Cc6ccc(O)c7c6[C@@]4(CCN5CC4CC4)[C@H]3O7)cccc12,9.06,inactive,8.60,8.26,11.4%,14,–,–
O=C(N[C@H]1CC[C@@]2(O)[C@H]3Cc4ccc(O)c5c4[C@@]2(CCN3CC2CC2)[C@H]1O5)c1cccc2c(Br)c[nH]c12,9.03,inactive,8.61,8.28,14.9%,20.6,5.7,–
O=C(N[C@@H]1CC[C@@]2(O)[C@H]3Cc4ccc(O)c5c4[C@@]2(CCN3CC2CC2)[C@H]1O5)c1cccc2c(C3CCCCC3)c[nH]c12,8.25,inactive,7.68,7.38,6.23%,11.5,7.5,–
CC(=O)Nc1c[nH]c2c(C(=O)N[C@@H]3CC[C@@]4(O)[C@H]5Cc6ccc(O)c7c6[C@@]4(CCN5CC4CC4)[C@H]3O7)cccc12,9.57,inactive,9.06,8.19,8.84%,116,24.4,–
O=C(N[C@@H]1CC[C@@]2(O)[C@H]3Cc4ccc(O)c5c4[C@@]2(CCN3CC2CC2)[C@H]1O5)c1cccc2cc(-c3ccccc3)[nH]c12,8.49,inactive,8.26,8.94,10.2%,7.3,0.4,–
O=C(N[C@@H]1CC[C@@]2(O)[C@H]3Cc4ccc(O)c5c4[C@@]2(CCN3CC2CC2)[C@H]1O5)c1cccc2c(Br)c[nH]c12,9.15,–,8.98,8.97,–,16.7,1.6,70.4%
CC(=O)c1c[nH]c2c(C(=O)N[C@H]3CC[C@@]4(O)[C@H]5Cc6ccc(O)c7c6[C@@]4(CCN5CC4CC4)[C@H]3O7)cccc12,9.37,inactive,8.28,–,9.81%,25.4,14.9,–
O=C(N[C@@H]1CC[C@@]2(O)[C@H]3Cc4ccc(O)c5c4[C@@]2(CCN3CC2CC2)[C@H]1O5)c1cccc2c(C3CCCC3)c[nH]c12,8.84,inactive,–,7.96,21.3%,6.8,7.5,–
O=C(N[C@H]1CC[C@@]2(O)[C@H]3Cc4ccc(O)c5c4[C@@]2(CCN3CC2CC2)[C@H]1O5)c1cccc2c(-c3ccccc3)c[nH]c12,8.63,inactive,8.73,7.87,5.57%,6.3,5.7,–
O=C(N[C@@H]1CC[C@@]2(O)[C@H]3Cc4ccc(O)c5c4[C@@]2(CCN3CC2CC2)[C@H]1O5)c1cccc2cc(Cl)[nH]c12,9.20,–,8.85,8.89,38.5%,3.8,2,–
O=C(N[C@H]1CC[C@@]2(O)[C@H]3Cc4ccc(O)c5c4[C@@]2(CCN3CC2CC2)[C@H]1O5)c1cccc2c([N+](=O)[O-])c[nH]c12,8.97,inactive,8.63,8.01,11.3%,–,–,–
CC(C)c1c[nH]c2c(C(=O)N[C@@H]3CC[C@@]4(O)[C@H]5Cc6ccc(O)c7c6[C@@]4(CCN5CC4CC4)[C@H]3O7)cccc12,9.05,inactive,8.76,9.01,36.2%,22.2,1.1,–
Cc1c[nH]c2c(C(=O)N[C@H]3CC[C@@]4(O)[C@H]5Cc6ccc(O)c7c6[C@@]4(CCN5CC4CC4)[C@H]3O7)cccc12,9.16,Active,8.57,8.38,15.7%,20.1,6.1,–
N#Cc1cc2cccc(C(=O)N[C@@H]3CC[C@@]4(O)[C@H]5Cc6ccc(O)c7c6[C@@]4(CCN5CC4CC4)[C@H]3O7)c2[nH]1,9.14,–,8.42,8.78,21.3%,16.5,2.3,–
O=C(N[C@H]1CC[C@@]2(O)[C@H]3Cc4ccc(O)c5c4[C@@]2(CCN3CC2CC2)[C@H]1O5)c1cccc2c(C3CCCC3)c[nH]c12,8.58,inactive,8.69,7.68,12.3%,10.6,7.9,–
O=Cc1c[nH]c2c(C(=O)N[C@@H]3CC[C@@]4(O)[C@H]5Cc6ccc(O)c7c6[C@@]4(CCN5CC4CC4)[C@H]3O7)cccc12,9.16,inactive,8.92,8.39,21.3%,< 35.1,5.8,–
N#Cc1cc2cccc(C(=O)N[C@H]3CC[C@@]4(O)[C@H]5Cc6ccc(O)c7c6[C@@]4(CCN5CC4CC4)[C@H]3O7)c2[nH]1,9.06,inactive,8.45,8.15,14.4%,–,8.2,–
CC(=O)c1c[nH]c2c(C(=O)N[C@@H]3CC[C@@]4(O)[C@H]5Cc6ccc(O)c7c6[C@@]4(CCN5CC4CC4)[C@H]3O7)cccc12,< 7.30,inactive,6.69,7.81,10.9%,–,–,–
O=C(N[C@H]1CC[C@@]2(O)[C@H]3Cc4ccc(O)c5c4[C@@]2(CCN3CC2CC2)[C@H]1O5)c1cccc2c(Cl)c[nH]c12,9.01,inactive,8.44,8.22,13.2%,37.9,6.1,–
O=Cc1c[nH]c2c(C(=O)N[C@H]3CC[C@@]4(O)[C@H]5Cc6ccc(O)c7c6[C@@]4(CCN5CC4CC4)[C@H]3O7)cccc12,9.60,inactive,9.05,8.55,8.24%,47.5,11.3,–
CC(=O)Nc1c[nH]c2c(C(=O)N[C@H]3CC[C@@]4(O)[C@H]5Cc6ccc(O)c7c6[C@@]4(CCN5CC4CC4)[C@H]3O7)cccc12,9.64,inactive,8.83,8.68,9.97%,23,9.4,–
O=C(N[C@H]1CC[C@@]2(O)[C@H]3Cc4ccc(O)c5c4[C@@]2(CCN3CC2CC2)[C@H]1O5)c1cccc2cc(Cl)[nH]c12,9.19,–,8.74,8.56,14.8%,2.8,4.2,–
Cc1cc2cccc(C(=O)N[C@@H]3CC[C@@]4(O)[C@H]5Cc6ccc(O)c7c6[C@@]4(CCN5CC4CC4)[C@H]3O7)c2[nH]1,9.51,inactive,8.82,9.10,21.8%,51.1,2.6,–
O=C(N[C@H]1CC[C@@]2(O)[C@H]3Cc4ccc(O)c5c4[C@@]2(CCN3CC2CC2)[C@H]1O5)c1cccc2c(C3CCCCC3)c[nH]c12,8.68,inactive,8.58,8.02,20.5%,8.9,4.6,–
O=C(N[C@H]1CC[C@@]2(O)[C@H]3Cc4ccc(O)c5c4[C@@]2(CCN3CC2CC2)[C@H]1O5)c1cccc2cc(-c3ccccc3)[nH]c12,8.61,inactive,8.68,8.19,7.44%,–,2.6,–
O=C(N[C@@H]1CC[C@@]2(O)[C@H]3Cc4ccc(O)c5c4[C@@]2(CCN3CC2CC2)[C@H]1O5)c1cccc2c(-c3ccccc3)c[nH]c12,8.84,inactive,8.75,7.58,8.47%,33.8,17.9,–
